Screens as filed in PubChem.
Sampled rows, rich in hits. Any-hit rate of the full collection: about 2.3%.
OXTR potentiate – human OXTR potentiators, primary screen, fluorescence, CHO-OTR cells, Fluo-8 calcium. Oxytocin receptor (Homo sapiens), P30559. Fluo-8 calcium fluorescence, potentiator mode; 0% = oxytocin EC15, 100% = EC100. activation, % at 3 µM. hit rate 0.061% among 320,000. AID 2445, 2010;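 active = activation above that plate's cutoff, the mean activation of tested compounds plus 3 SD, cut at about 6.6% in these data, passing the limit was not always enough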
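Material: CHO-OTR cells, human receptor; compound dosing: single dose, 3.0 µM nominal final compound concentration; schedule: 6 min compound pre-incubation at room temperature, 100 s kinetic read; measured by: kinetic Fluo-8 calcium fluorescence; read-out basis: % activation vs EC15 and EC100 oxytocin; controls: EC15 oxytocin alone as 0%, 75 nM oxytocin as 100%; replicates: singlicate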
V1R ag counter – agonists of human V1a receptor, primary screen, counter-screen for OXTR agonist project, fluorescence, CHO-V1R cells | activation, % at 3 µM | hit rate 0.25% among 320,000 | Fluo-8 calcium fluorescence, agonist mode; 0% DMSO, 100% 3 nM vasopressin | Vasopressin V1a receptor (Homo sapiens), P37288;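 active = activation above the mean activation of all tested compounds plus 3 SD, per screening run, cut at about 20% in these data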;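 also: signal is peak over basal fluorescence ratio across a 100 second FLIPR read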
Target sequence (P37288 whole entry, looked up): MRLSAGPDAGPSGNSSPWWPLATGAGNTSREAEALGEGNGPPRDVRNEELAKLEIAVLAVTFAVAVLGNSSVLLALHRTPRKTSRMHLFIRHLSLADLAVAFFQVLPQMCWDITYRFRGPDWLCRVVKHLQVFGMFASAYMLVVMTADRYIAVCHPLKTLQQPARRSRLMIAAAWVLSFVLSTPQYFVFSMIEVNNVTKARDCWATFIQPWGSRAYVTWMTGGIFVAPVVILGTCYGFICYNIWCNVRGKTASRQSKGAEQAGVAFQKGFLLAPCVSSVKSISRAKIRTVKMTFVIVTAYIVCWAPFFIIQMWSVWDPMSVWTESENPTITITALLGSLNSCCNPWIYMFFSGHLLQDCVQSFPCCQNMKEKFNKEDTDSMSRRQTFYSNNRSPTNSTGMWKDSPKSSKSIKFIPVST
TAAR1 antagonist – human TAAR1 antagonists, primary screen, Fluo-8 calcium fluorescence, CHO RD-HGA16 cells; AID 624466, 2012; hit rate 1.5% among 360,000; Trace amine-associated receptor 1 (Homo sapiens), Q96RJ0; antagonist; inhibition, % at 3 µM;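 active = inhibition above a per-plate cutoff, the mean inhibition of test compounds on that plate plus 3 SD, cut at about 49% in these data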
Target sequence (Q96RJ0 whole entry, looked up): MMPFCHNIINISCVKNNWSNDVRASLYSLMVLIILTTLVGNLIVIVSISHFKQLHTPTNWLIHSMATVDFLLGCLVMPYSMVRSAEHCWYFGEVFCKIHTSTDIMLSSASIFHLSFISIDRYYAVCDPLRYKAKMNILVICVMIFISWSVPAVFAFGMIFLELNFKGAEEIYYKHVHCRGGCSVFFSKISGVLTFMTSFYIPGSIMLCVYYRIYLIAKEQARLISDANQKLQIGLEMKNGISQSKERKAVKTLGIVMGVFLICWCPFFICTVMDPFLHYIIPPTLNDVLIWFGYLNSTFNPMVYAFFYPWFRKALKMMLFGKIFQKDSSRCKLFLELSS
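Assay system: RD-HGA16 CHO cells with stable hTAAR1 and Gα16 / Reagent: EC80 β-phenethylamine stimulus / Doses: 3 µM, single point / Timing: dye loading 75 min at 37 °C, then 30 min room temperature / Measured by: Fluo-8 intracellular calcium dye fluorescence, real-time kinetic reads / Controls: vehicle wells and EC80 agonist wells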
OXTR agonist – human OXTR agonists, primary screen, fluorescence, CHO-OTR cells, Fluo-8 calcium; Oxytocin receptor (Homo sapiens), P30559; Fluo-8 calcium fluorescence; normalized: DMSO 0%, oxytocin 100%; activation, % at 3 µM; hit rate 0.32% among 320,000;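 active = activation above the mean of all tested compounds plus 3 SD, cutoff set per screening run, cut at about 20% in these data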;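 also: peak over basal fluorescence ratio from a 100 s FLIPR kinetic read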
TAAR1 ag – human TAAR1 agonists, primary screen, Fluo-8 calcium fluorescence, CHO RD-HGA16 cells | vehicle wells 0%, saturating PEA agonist 100% | activation, % at 3 µM | hit rate 0.99% among 360,000 | AID 624467, 2012 | Trace amine-associated receptor 1 (Homo sapiens), Q96RJ0;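 active = activation above the mean activation of all test compounds in the run plus 3 SD, cut at about 38% in these data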
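Test system: RD-HGA16 (CHO) cells co-expressing Gα16 and hTAAR1; dosing: one-point dosing at 3 µM (nominal); timing: 17-24 h seeding, 75 min 37 °C dye, 30 min RT; signal: kinetic Fluo-8 calcium fluorescence; read-out basis: % activation relative to PEA EC100 response; controls: DMSO and PEA EC100; replicates: n 1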
TAAR1 ag confirm – human TAAR1 agonists, retest of hits, confirmation, Fluo-8 calcium fluorescence, CHO RD-HGA16 cells. AID 651783, 2012. shares compounds with TAAR1 ag. activation, % at 3 µM. hit rate 82% among 2,400. scaled: DMSO 0%, maximal phenethylamine 100%;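 active = activation above a cutoff set at the run's mean compound activation plus 3 SD, cut at about 39% in these data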
Ga16 ag counter – nonselective calcium mobilization agonists, CHO-Ga16 cells, counter-screen for hTAAR1 agonist project, cell-based, fluorescence, CHO-Ga16 parental line | shares compounds with TAAR1 ag | Fluo-8 calcium fluorescence; normalized to maximal ATP response, DMSO zero | activation, % at 3 µM | hit rate 50% among 2,400 | AID 651787, 2012;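 active = activation above the run cutoff, the mean activation over all tested wells plus 3 SD, cut at about 12% in these data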
TAAR1 desensitize – TAAR1 desensitization by agonist hits, confirmation, counter-screen for TAAR1 agonist project, cell-based, fluorescence, tachyphylaxis | inhibition, % at 3 µM | AID 651951, 2012 | shares compounds with TAAR1 ag | hit rate 46% among 2,400 | CHO RD-HGA16 hTAAR1, Fluo-8 calcium, beta-PEA response inhibition;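 active = inhibition above the run cutoff, the mean inhibition of all test compounds plus 3 SD, cut at about 49% in these data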;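 also: beta-PEA stimulus applied at its EC80; loss of beta-PEA calcium signal after compound pretreatment read as receptor desensitization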
Ga16 antag count – inhibition of ATP-evoked calcium response in CHO-Ga16 cells, counter-screen for TAAR1 agonist project, cell-based, fluorescence. shares compounds with TAAR1 ag. CHO-Ga16 ATP-induced calcium, Fluo-8 fluorescence. inhibition, % at 3 µM. hit rate 39% among 2,400. AID 651952, 2012;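 active = inhibition above the plate's mean compound inhibition plus 3 SD, computed per plate, cut at about 22% in these data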
Large screens that a line does not name were inactive (follow-up assays come after a bar, where shown).

CCOc1ccc(NS(=O)(=O)c2ccc(C(=O)NCC(c3cccs3)N3CCOCC3)cc2)cc1 (centres undefined)	V1R ag counter 26, TAAR1 antagonist 83, OXTR agonist 26, TAAR1 ag 126 | TAAR1 ag confirm 106 | Ga16 ag counter 68 | TAAR1 desensitize 78 | Ga16 antag count 51
C[C@H](CO)N1C[C@H](C)[C@@H](CN(C)C(=O)CCC(F)(F)F)OCc2cn(nn2)CCCC1=O	none (no result: OXTR potentiate, V1R ag counter, OXTR agonist)
CCCN(CCC)Cc1cc(=O)oc2ccccc12	none (no result: OXTR potentiate, V1R ag counter, OXTR agonist)
Fc1ccccc1C1CCN(Cc2nc(CC3CC3)no2)C1 (centres undefined)	TAAR1 ag 47.5 | TAAR1 ag confirm 61.8 | Ga16 ag counter inactive | TAAR1 desensitize inactive | Ga16 antag count inactive
O=C(COc1ccccc1)NNC(=O)c1cc2ccccc2oc1=O	TAAR1 ag 45.3 | TAAR1 ag confirm 71.8 | Ga16 ag counter inactive | TAAR1 desensitize inactive | Ga16 antag count inactive
CCC1(c2ccccc2)NC(=O)N(CC(=O)Nc2ccccc2N2CCCCC2)C1=O (centres undefined)	TAAR1 antagonist 51.7, TAAR1 ag 70.1 | TAAR1 ag confirm 78.3 | Ga16 ag counter 44.9 | TAAR1 desensitize 62.9 | Ga16 antag count 29.8
N#C/C(=C\c1ccc(N2CCOCC2)o1)C(=O)Nc1ccc(O)cc1	V1R ag counter 29, OXTR agonist 20, TAAR1 ag 58 | TAAR1 ag confirm inactive | Ga16 ag counter 19 | TAAR1 desensitize inactive | Ga16 antag count 28
COc1ccc(C(=O)NNC(=S)NC(=O)c2ccc(Cl)cc2)cc1	V1R ag counter 76, TAAR1 antagonist 106, OXTR agonist 71, TAAR1 ag 176 | TAAR1 ag confirm 141 | Ga16 ag counter 117 | TAAR1 desensitize 102 | Ga16 antag count 86
O=C(CCC(=O)N/N=C/c1ccccc1O)NCc1ccccc1	TAAR1 ag 42 | TAAR1 ag confirm 57 | Ga16 ag counter inactive | TAAR1 desensitize inactive | Ga16 antag count inactive
CN(CC(=O)Nc1ccccc1Cl)C(=O)CCNC(=O)Nc1ccccc1	none (no result: TAAR1 antagonist, TAAR1 ag) | Ga16 ag counter inactive | Ga16 antag count inactive
O=C(O)[C@H]1CCCC[C@H]1C(=O)NCCc1ccccc1	TAAR1 antagonist 85, TAAR1 ag 85 | TAAR1 ag confirm 97 | Ga16 ag counter inactive | TAAR1 desensitize 92 | Ga16 antag count inactive
CCOC(=O)[C@@H]1[C@H]2COc3cc(OC)ccc3[C@@H]2N2C(=O)N(c3ccc(F)cc3)C(=O)[C@@]12C	none
O=c1ccnc(NCCc2ccccc2)[nH]1	none (no result: TAAR1 antagonist, TAAR1 ag) | Ga16 ag counter inactive | Ga16 antag count inactive
CC(=O)N1N=C(c2ccccc2OC(=O)/C=C/c2ccccc2)CC1c1ccccc1 (centres undefined)	none
CN1CCN(C(c2ccc(C(F)(F)F)cc2)c2ccc3cccnc3c2O)CC1 (centres undefined)	TAAR1 ag 101.8 | TAAR1 ag confirm 128.7 | Ga16 ag counter 94.3 | TAAR1 desensitize 63.0 | Ga16 antag count inactive
CCOC(=O)c1cnc2cc(-c3ccc(C)cc3)nn2c1C	none (no result: OXTR potentiate, V1R ag counter, OXTR agonist)
CC(=O)OCC(=O)Nc1c(C)cccc1C	none
CC1=C(C)CC(C(=O)NCCc2ccc(F)cc2)C(C(=O)O)C1 (centres undefined)	TAAR1 ag 73 | TAAR1 ag confirm 75 | Ga16 ag counter inactive | TAAR1 desensitize inactive | Ga16 antag count inactive
COCCNC(=S)NNC(=O)c1cc(-c2cccnc2)nc2ccccc12	none (no result: OXTR potentiate, V1R ag counter, OXTR agonist)
Cc1cccc(NC(=O)c2cc(Cl)nc3ccccc23)n1	none
COC(=O)C1=C(C)N(Cc2cccc(C(F)(F)F)c2)C(=NCC2CC2)NC1c1ccccc1 (centres undefined)	TAAR1 antagonist 97, TAAR1 ag 121 (no result: OXTR potentiate, V1R ag counter, OXTR agonist) | TAAR1 ag confirm 115 | Ga16 ag counter 79 | TAAR1 desensitize 100 | Ga16 antag count 74
COc1ccccc1-c1noc(CCCC(=O)Nc2ccc(C(N)=O)cc2)n1	none
COC(=O)[C@]12C[C@H](CC(=O)NCc3cccc4ccccc34)C(=O)N(Cc3ccc4c(c3)OCO4)C1=C[C@H](C(C)(C)C)O[C@@H]2C	none (no result: OXTR potentiate, V1R ag counter, OXTR agonist)
OCCNc1ncnc2c1c(-c1ccccc1)c(-c1ccccc1)n2Cc1ccco1	none
O=C1N=c2ccccc2=C1c1sc(=S)n(-c2ccc(O)cc2)c1O	none
CN1CCNC(=O)C1CC(=O)NCCc1ccccc1F (centres undefined)	TAAR1 ag 74 | TAAR1 ag confirm 89 | Ga16 ag counter inactive | TAAR1 desensitize 59 | Ga16 antag count inactive
CCN(c1ccccc1)S(=O)(=O)c1ccc(C(=O)N(CCCN(C)C)c2nc3c(C)cccc3s2)cc1	TAAR1 ag 43 | TAAR1 ag confirm inactive | Ga16 ag counter 16 | TAAR1 desensitize inactive | Ga16 antag count 32
Cc1ccc(S(=O)(=O)Nc2ccc(NC(=O)c3c(F)c(F)c(F)c(F)c3F)cc2)cc1	V1R ag counter 27, TAAR1 antagonist 66, OXTR agonist 37, TAAR1 ag 117 | TAAR1 ag confirm 115 | Ga16 ag counter 71 | TAAR1 desensitize 100 | Ga16 antag count 67
C=C1CCC2C(C)(C)[C@@H](O)CC[C@@]2(C)[C@@H]1COc1ccc2ccc(=O)oc2c1 (some centres undefined)	none
COC(=O)[C@@H]1CC[C@H](C)[C@@H](c2ccc(C)cc2)N1C(=O)c1ccc(/C=N/OCC[C@@H]2C=C[C@H](OC(C)=O)[C@@H](COC(C)=O)O2)cc1	none (no result: TAAR1 antagonist, TAAR1 ag)
O=C(CSCC(=O)N1CCN(c2ccccc2)CC1)Nc1nc(-c2ccc(Cl)s2)cs1	none
C[C@H](CO)N1C[C@H](C)[C@H](CN(C)Cc2cncnc2)Oc2cc(Br)ccc2S1(=O)=O	none (no result: OXTR potentiate, V1R ag counter, OXTR agonist)
COc1ccc(C(c2nnnn2CCc2ccccc2)N2CCN(C3CCCC3)CC2)cc1 (centres undefined)	TAAR1 antagonist 54, TAAR1 ag 71 | TAAR1 ag confirm 85 | Ga16 ag counter inactive | TAAR1 desensitize 61 | Ga16 antag count inactive
CN(C)c1ccc(C=Cc2nccc3ccccc23)cc1	none (no result: OXTR potentiate, V1R ag counter, OXTR agonist)
O=C(Cn1nnc(-c2ccc3c(c2)OCO3)n1)NCc1ccccc1	none
O=C(C1=C(O)C(=O)N(CCc2ccccc2)C1c1ccncc1)c1cc2ccccc2o1 (centres undefined)	TAAR1 ag 44 | TAAR1 ag confirm 54 | Ga16 ag counter inactive | TAAR1 desensitize inactive | Ga16 antag count inactive
